Columns and labels:
Assay type in all cases: functional
Rattus norvegicus [1] = assay: Serum HDL cholesterol levels in female obese rats one week post treatment at 3 mg/kg oral dose; pretreatment value = 59 mg/dL
Rattus norvegicus [2] = assay: Serum Triglyceride levels in female obese rats two weeks post treatment at 10 mg/kg oral dose; pretreatment value = 943 mg/dL
Rattus norvegicus [3] = assay: Serum Triglyceride levels in female obese rats one week post treatment at 3 mg/kg oral dose; pretreatment value = 769 mg/dL
Rattus norvegicus [4] = assay: Blood glucose levels in female obese rats two weeks post treatment at 10 mg/kg oral dose; pretreatment value = 112 mg/dL
Rattus norvegicus [5] = assay: Serum HDL cholesterol levels in female obese rats two weeks post treatment at 100 mg/kg oral dose; pretreatment value = 59 mg/dL
Rattus norvegicus [6] = assay: Insulin levels in female obese rats two weeks post treatment at 30 mg/kg oral dose; pretreatment value = 9.3 ng/mL
Rattus norvegicus [7] = assay: Serum HDL cholesterol levels in female obese rats one week post treatment at 10 mg/kg oral dose; pretreatment value = 56 mg/dL
Rattus norvegicus [8] = assay: Serum Non-HDL cholesterol levels in female obese rats two weeks post treatment at 10 mg/kg oral dose; pretreatment value = 25 mg/dL
In short: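 Female obese Zucker fatty rats (10–12 weeks, 400–500 g), once-daily oral gavage in 20% EtOH/80% PEG-200 (v/v) for up to 14 days. Serum drawn after a 6 h fast, pre-dose and at days 7 and 14. Non-HDL cholesterol is serum total cholesterol times the percent area of the non-HDL peaks in a Superose 6HR gel-filtration profile with on-line cholesterol detection. n = 4 per dose.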

Rattus norvegicus [9] = assay: Serum Triglyceride levels in female obese rats one week post treatment at 3 mg/kg oral dose; pretreatment value = 1111 mg/dL
Rattus norvegicus [10] = assay: Insulin levels in female obese rats two weeks post treatment at 10 mg/kg oral dose; pretreatment value = 8.8 ng/mL
Rattus norvegicus [11] = assay: Serum HDL cholesterol levels in female obese rats one week post treatment at 10 mg/kg oral dose; pretreatment value = 61 mg/dL

Question: What does the source list for CC(C)(CO)CCCCOCCCCC(C)(C)CO?
Answer: Activity (Rattus norvegicus [1]): 70 mg/dL; Activity (Rattus norvegicus [2]): 706 mg/dL; Activity (Rattus norvegicus [3]): 770 mg/dL; Activity (Rattus norvegicus [4]): 117 mg/dL; Activity (Rattus norvegicus [5]): 263 mg/dL; Activity (Rattus norvegicus [6]): 17.4 ng/mL; Activity (Rattus norvegicus [7]): 100 mg/dL; Activity (Rattus norvegicus [8]): 43 mg/dL

Question: For CC(C)(CO)CCCCCOCCCCCC(C)(C)CO, which Activity (Rattus norvegicus [9]) is on record?
Answer: 1031 mg/dL

Question: And the Activity (Rattus norvegicus [10])?
Answer: 8.7 ng/mL

Question: What about the Activity (Rattus norvegicus [11]) of the same molecule?
Answer: 92 mg/dL

— ChEMBL document CHEMBL1137218, “Long hydrocarbon chain ether diols and ether diacids that favorably alter lipid disorders in vivo” (J Med Chem, 2004)
